Reference: ChEMBL document CHEMBL1811814, “Synthesis and evaluation of indole, pyrazole, chromone and pyrimidine based conjugates for tumor growth inhibitory activities--development of highly efficacious cytotoxic agents” (Eur J Med Chem, 2010)

How the values were obtained:
Format in all cases: functional
[1] = test system: LOX IMVI; assay: Growth inhibition of human LOXIMVI cells assessed tumor cell growth at 10^-5 M; set-up: scale not given: the % may be the effect or the level left
How it was run: (§1)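 NCI 60-human-tumor-cell-line panel screen. Each compound was tested at a single concentration of 10^-5 M, and percent growth of tumor cells was recorded for each cell line. Growth inhibition was expressed from these percent-growth values.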

[2] = test system: EKVX; assay: Growth inhibition of human EKVX cells
[3] = test system: NCI-H322M; assay: Growth inhibition of human NCI-H322M cells
[4] = test system: 786-0; assay: Growth inhibition of human 786-0 cells assessed tumor cell growth at 10^-5 M; set-up: scale not given: the % may be the effect or the level left; how it was run: as §1
[5] = test system: RXF 393; assay: Growth inhibition of human RXF393 cells assessed tumor cell growth at 10^-5 M; set-up: scale not given: the % may be the effect or the level left; how it was run: as §1
[6] = test system: HT-29; assay: Growth inhibition of human HT-29 cells
[7] = test system: CCRF-CEM; assay: Growth inhibition of human CCRF-CEM cells assessed tumor cell growth at 10^-5 M; set-up: scale not given: the % may be the effect or the level left; how it was run: as §1
[8] = test system: SK-MEL-2; assay: Growth inhibition of human SK-MEL-2 cells assessed tumor cell growth at 10^-5 M; set-up: scale not given: the % may be the effect or the level left; how it was run: as §1
[9] = test system: CAKI-1; assay: Growth inhibition of human Caki1 cells
[10] = test system: UACC-257; assay: Growth inhibition of human UACC257 cells
[11] = test system: T47D; assay: Growth inhibition of human T47D cells assessed tumor cell growth at 10^-5 M; set-up: scale not given: the % may be the effect or the level left
How it was run: (§2)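 Single-dose screen at 10^-5 M across the 60 human tumor cell line panel, run to NCI standards. The value is the percent growth of each cell line in the presence of compound. Compounds active at this dose moved on to five-concentration testing (10^-4 to 10^-8 M).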

[12] = test system: RXF 393; assay: Growth inhibition of human RXF393 cells
[13] = test system: K562; assay: Growth inhibition of human K562 cells assessed tumor cell growth at 10^-5 M; set-up: scale not given: the % may be the effect or the level left; how it was run: as §1
[14] = test system: SNB-19; assay: Growth inhibition of human SNB19 cells
[15] = test system: NCI-H23; assay: Growth inhibition of human NCI-H23 cells assessed tumor cell growth at 10^-5 M; set-up: scale not given: the % may be the effect or the level left; how it was run: as §1
[16] = test system: UO-31; assay: Growth inhibition of human UO31 cells assessed tumor cell growth at 10^-5 M; set-up: scale not given: the % may be the effect or the level left; how it was run: as §2
[17] = test system: NCI-H226; assay: Growth inhibition of human NCI-H226 cells assessed tumor cell growth at 10^-5 M; set-up: scale not given: the % may be the effect or the level left; how it was run: as §1
[18] = test system: SF-539; assay: Growth inhibition of human SF539 cells assessed tumor cell growth at 10^-5 M; set-up: scale not given: the % may be the effect or the level left; how it was run: as §1
[19] = test system: OVCAR-8; assay: Growth inhibition of human OVCAR8 cells
[20] = test system: HCT-15; assay: Growth inhibition of human HCT15 cells assessed tumor cell growth at 10^-5 M; set-up: scale not given: the % may be the effect or the level left; how it was run: as §1
[21] = test system: NCI-H226; assay: Growth inhibition of human NCI-H226 cells
[22] = test system: PC-3; assay: Growth inhibition of human PC3 cells
[23] = test system: SK-MEL-28; assay: Growth inhibition of human SK-MEL-28 cells assessed tumor cell growth at 10^-5 M; set-up: scale not given: the % may be the effect or the level left; how it was run: as §1
[24] = test system: COLO 205; assay: Growth inhibition of human COLO205 cells assessed tumor cell growth at 10^-5 M; set-up: scale not given: the % may be the effect or the level left; how it was run: as §1
[25] = test system: UACC-257; assay: Growth inhibition of human UACC257 cells assessed tumor cell growth at 10^-5 M; set-up: scale not given: the % may be the effect or the level left; how it was run: as §2
[26] = test system: NCI-H460; assay: Growth inhibition of human NCI-H460 cells
[27] = read-out: LC50 (the source's name)

## O=C1Nc2ccccc2/C1=C/c1cn(C(=O)c2c(Cl)cccc2Cl)c2ccccc12
[1]
  Activity: 48.4%
[2]
  GI50: 2.8 µM
[2]; [27]
  CC50: > 100 µM
[3]
  GI50: 2.9 µM
[3]; [27]
  CC50: > 100 µM
[4]
  Activity: 57%
[5]
  Activity: -4.1%
[6]
  GI50: 3.8 µM
[6]; [27]
  CC50: 54.9 µM
[7]
  Activity: 70.5%
[8]
  Activity: 39.9%
[9]
  GI50: 1.9 µM
[9]; [27]
  CC50: > 100 µM
[10]
  GI50: 5 µM
[10]; [27]
  CC50: 95.4 µM
[11]
  Activity: 47.7%
[12]
  GI50: 4.1 µM
[12]; [27]
  CC50: 43.6 µM
[13]
  Activity: 45.6%
[14]
  GI50: 7.2 µM
[14]; [27]
  CC50: > 100 µM
[15]
  Activity: 56.9%
[16]
  Activity: 50.7%
[17]
  Activity: 48.1%
[18]
  Activity: 67.4%
[19]
  GI50: 4.1 µM
[19]; [27]
  CC50: > 100 µM
[20]
  Activity: 30.9%
[21]
  GI50: 7.4 µM
[21]; [27]
  CC50: 83.1 µM
[22]
  GI50: 2.4 µM
[22]; [27]
  CC50: > 100 µM
[23]
  Activity: 81.4%
[24]
  Activity: 41.7%
[25]
  Activity: 79.1%
[26]
  GI50: 1.9 µM
[26]; [27]
  CC50: 7.9 µM
